From ChEMBL document CHEMBL4392846, “Identification and design of novel small molecule inhibitors against MERS-CoV papain-like protease via high-throughput screening and molecular modeling” (Bioorg Med Chem, 2019)
Calls of active or inactive are those of the source. The calls are words filed in the database; no cut-off is given here.

Assays:
[1] = target: Replicase polyprotein 1ab (Middle East respiratory syndrome-related coronavirus (isolate UnitedKingdom/H123990006/2012) (Betacoronavirus England 1) (Humancoronavirus EMC)) (UniProt K9N7C7); assay: (§1) Inhibition of MERS-CoV papain-like protease using Z-Arg-Leu-Arg-Gly-Gly-AMC as substrate preincubated for 5 mins followed by substrate addition and measured for 10 mins by fluorescence assay; parameters: concentration or dose not given beside the values
Target sequence in this assay (K9N7C7 854-2740 limits assumed): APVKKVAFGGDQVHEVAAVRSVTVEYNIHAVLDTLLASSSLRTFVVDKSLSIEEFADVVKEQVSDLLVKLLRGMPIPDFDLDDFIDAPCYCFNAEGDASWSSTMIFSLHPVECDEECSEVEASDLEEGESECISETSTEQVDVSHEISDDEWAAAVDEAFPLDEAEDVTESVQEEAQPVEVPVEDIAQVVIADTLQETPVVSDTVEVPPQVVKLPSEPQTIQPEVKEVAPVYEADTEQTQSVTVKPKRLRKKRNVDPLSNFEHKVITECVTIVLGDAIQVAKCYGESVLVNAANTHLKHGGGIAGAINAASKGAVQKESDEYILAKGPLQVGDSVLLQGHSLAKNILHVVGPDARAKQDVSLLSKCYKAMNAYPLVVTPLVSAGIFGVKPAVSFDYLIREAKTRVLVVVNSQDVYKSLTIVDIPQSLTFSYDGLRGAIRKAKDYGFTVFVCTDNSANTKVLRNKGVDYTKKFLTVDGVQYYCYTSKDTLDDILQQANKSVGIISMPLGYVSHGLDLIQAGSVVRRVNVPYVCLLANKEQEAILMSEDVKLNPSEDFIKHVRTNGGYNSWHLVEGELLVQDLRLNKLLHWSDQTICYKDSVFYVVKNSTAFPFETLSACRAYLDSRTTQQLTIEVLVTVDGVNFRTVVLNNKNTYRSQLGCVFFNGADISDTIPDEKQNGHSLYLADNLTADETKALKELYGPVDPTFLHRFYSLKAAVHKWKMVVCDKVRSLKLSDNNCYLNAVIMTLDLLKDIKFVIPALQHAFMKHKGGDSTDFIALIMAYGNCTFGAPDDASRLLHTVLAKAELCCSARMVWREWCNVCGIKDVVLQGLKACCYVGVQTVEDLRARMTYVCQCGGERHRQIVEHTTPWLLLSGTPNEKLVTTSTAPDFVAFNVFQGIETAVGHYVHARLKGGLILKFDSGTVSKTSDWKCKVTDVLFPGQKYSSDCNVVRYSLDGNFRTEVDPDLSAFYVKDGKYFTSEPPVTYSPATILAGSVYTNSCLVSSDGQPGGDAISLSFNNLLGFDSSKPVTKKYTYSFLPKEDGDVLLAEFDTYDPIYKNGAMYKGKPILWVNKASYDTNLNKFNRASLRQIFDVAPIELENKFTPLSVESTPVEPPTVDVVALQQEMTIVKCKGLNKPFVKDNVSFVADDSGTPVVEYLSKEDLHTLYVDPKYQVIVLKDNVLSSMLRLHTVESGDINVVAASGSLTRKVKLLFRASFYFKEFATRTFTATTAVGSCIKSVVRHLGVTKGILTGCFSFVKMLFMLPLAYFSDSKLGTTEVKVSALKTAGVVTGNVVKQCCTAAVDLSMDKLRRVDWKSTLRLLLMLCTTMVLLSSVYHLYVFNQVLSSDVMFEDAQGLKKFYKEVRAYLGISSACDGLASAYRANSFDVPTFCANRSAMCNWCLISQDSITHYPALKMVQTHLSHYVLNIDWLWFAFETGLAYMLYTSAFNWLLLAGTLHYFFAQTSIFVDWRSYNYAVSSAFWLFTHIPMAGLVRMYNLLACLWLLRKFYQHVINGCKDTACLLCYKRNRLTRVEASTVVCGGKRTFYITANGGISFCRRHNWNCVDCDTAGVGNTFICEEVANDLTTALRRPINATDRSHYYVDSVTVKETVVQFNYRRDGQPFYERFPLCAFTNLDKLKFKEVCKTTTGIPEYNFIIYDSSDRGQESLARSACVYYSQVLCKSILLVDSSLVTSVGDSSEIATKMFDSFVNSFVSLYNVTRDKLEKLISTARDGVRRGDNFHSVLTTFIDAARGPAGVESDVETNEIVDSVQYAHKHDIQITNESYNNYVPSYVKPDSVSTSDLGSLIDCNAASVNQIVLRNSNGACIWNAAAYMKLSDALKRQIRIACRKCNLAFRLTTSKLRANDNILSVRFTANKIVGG

[2] = target: T1, Replicase polyprotein 1ab (Middle East respiratory syndrome-related coronavirus (isolate UnitedKingdom/H123990006/2012) (Betacoronavirus England 1) (Humancoronavirus EMC), UniProt K9N7C7); assay: as §1
T1 sequence (K9N7C7 854-2740 limits assumed): as above

[3] = target: Replicase polyprotein 1ab (Middle East respiratory syndrome-related coronavirus (isolate UnitedKingdom/H123990006/2012) (Betacoronavirus England 1) (Humancoronavirus EMC)) (UniProt K9N7C7); assay: Inhibition of MERS-CoV papain-like protease at 50 uM using Z-Arg-Leu-Arg-Gly-Gly-AMC as substrate preincubated for 5 mins followed by substrate addition and measured for 10 mins by fluorescence assay relative to control
In short: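 Confirmation retest run by hand in triplicate at room temperature. Buffer: 50 mM HEPES pH 7.5, 0.01% Triton X-100, 0.1 mg/mL BSA, 2 mM DTT. Enzyme and compound preincubated 5 min, then Z-RLRGG-AMC added to 50 µM final. AMC fluorescence (ex 360/em 450 nm) followed continuously; percent inhibition calculated against DMSO control.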

[4] = target: T1, Replicase polyprotein 1ab; assay: Binding affinity to MERS-CoV papain-like protease by SPR analysis
In short: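 SPR on Biacore T200. Enzyme at 50 µg/mL in 10 mM sodium acetate pH 5.5 amine-coupled to CM5 chip (~10,000 RU); blank flow cells as reference. Compounds 0-50 µM (2-fold series) in PBSP + 0.5 mM TCEP, 2% DMSO, 30 µL/min, 25°C; double-referenced. KD from steady-state responses fit to rectangular hyperbola; rate constants from global 1:1 Langmuir fit.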

[5] = target: T1, Replicase polyprotein 1ab; assay: Competitive-inhibition of MERS-CoV papain-like protease using varying levels of Z-Arg-Leu-Arg-Gly-Gly-AMC as substrate by Dixon-plot analysis
[6] = target: Replicase polyprotein 1ab (Middle East respiratory syndrome-related coronavirus (isolate UnitedKingdom/H123990006/2012) (Betacoronavirus England 1) (Humancoronavirus EMC)) (UniProt K9N7C7); assay: Reversible inhibition of MERS-CoV papain-like protease assessed as recovery of enzyme activity at 125 times IC50 using Z-Arg-Leu-Arg-Gly-Gly-AMC as substrate incubated for 1 hr followed by 2-fold dilution and measured by fluorescence assay
In short: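 Dilution method: 4 µM enzyme incubated with compound for 1 h at room temperature in HEPES pH 7.5 assay buffer (2 mM DTT, 0.1 mg/ml BSA, 0.01% Triton X-100). DMSO-only enzyme served as control. Both samples diluted 2-fold, then seven further 2-fold dilutions. Activity read at each step with the continuous Z-RLRGG-AMC fluorescence assay.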

[7] = target: Replicase polyprotein 1ab (Middle East respiratory syndrome-related coronavirus (isolate UnitedKingdom/H123990006/2012) (Betacoronavirus England 1) (Humancoronavirus EMC)) (UniProt K9N7C7); assay: Binding affinity to 15N-labelled His-tagged Apo-MRES-CoV papain-like protease by TROSY [1H-15N] spectroscopy
[8] = target: Replicase polyprotein 1ab (Middle East respiratory syndrome-related coronavirus (isolate UnitedKingdom/H123990006/2012) (Betacoronavirus England 1) (Humancoronavirus EMC)) (UniProt K9N7C7); assay: Binding affinity to MERS-CoV papain-like protease in presence of Z-Arg-Leu-Arg-Gly-Gly-AMC by SPR analysis
In short: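 MERS-CoV PLpro was amine-coupled to a CM5 chip (~10,000 RU), with unmodified reference cells. Compounds (0-50 µM, 2-fold series) were injected with 500 µM Z-RLRGG-AMC substrate present, in PBSP + 0.5 mM TCEP + 2% DMSO at 30 µL/min and 25°C. Data were double-referenced, and KD came from a steady-state hyperbolic fit.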

SMILES	inhibition [1]	IC50 [2]	Kd [4]	further results
Cc1cc(C)n(S(=O)(=O)c2ccc(N)cc2)c(=O)n1	73%	20 µM	7.6 to 9.3 µM	inhibition [3]: > 50%; Ki [5]: 36.6 µM; inhibition [6]: Active; Activity [7]: Active
O=[N+]([O-])c1ccc(O)c(O)c1 [4-Nitrocatechol]	–	145 µM	–	–
O=C(NC1=CC=CC2C(=O)C=C(c3nn[nH]n3)OC12)c1ccc(OCCCCc2ccccc2)cc1 (configuration not stated)	–	–	–	inhibition [3]: > 50%; Activity [8]: inactive
O=[N+]([O-])c1ccc(Cl)c2nonc12	–	141 µM	–	–
O=C(O)c1cc(/N=N/c2ccc(S(=O)(=O)Nc3ccccn3)cc2)ccc1O [SULFASALAZINE]	–	–	7.6 to 112 µM	–
Nc1ccc([N+](=O)[O-])cn1	–	137 µM	–	–
CC1CCCC(C)N1S(=O)(=O)c1ccc(N)cc1 (configuration not stated)	7%	–	–	–
Cc1ccc(C)c(CSc2nc(C3CCCCC3)c(C#N)c(=O)[nH]2)c1	–	–	7.6 to 112 µM	–
CC(=O)Nc1ccc(S(=O)(=O)n2c(C)cc(C)nc2=O)cc1	2%	–	–	–
Nc1ccc(S(=O)(=O)N2CC(=O)NC(=O)C2)cc1	16%	–	–	–
COCC(=O)/C=C1\Sc2ccccc2N1C	–	–	7.6 to 112 µM	–
O=Cc1ccc(O)c(O)c1 [PROTOCATECHUALDEHYDE]	–	239 µM	–	–
Cc1ccc(S(=O)(=O)n2c(C)cc(C)nc2=O)cc1	11%	–	–	–
O=C(O)c1cc(/C=C/c2ccc(N3CCOCC3)cc2)nc2ccccc12	–	–	7.6 to 112 µM	–
Cn1c(=O)c2c(nc(NN=C3C(=O)NC(=O)NC3=O)n2C)n(C)c1=O	–	–	7.6 to 112 µM	–
